In ChEMBL document CHEMBL1125890, “Synthesis, calcium-channel-blocking activity, and antihypertensive activity of 4-(diarylmethyl)-1-[3-(aryloxy)propyl]piperidines and structurally related compounds” (J Med Chem, 1991):

Tests used:
Rattus norvegicus [1] = experiment: Antihypertensive activity expressed as change in mean arterial blood pressure (MABP) in spontaneously hypertensive rats (SHR),at 0.5-2h after 30 mg/kg oral administration; assay type: functional, Artery
Procedure, shortened: (§1)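 Adult male SHR, catheter implanted in carotid artery or abdominal aorta under anesthesia at least 24 h before dosing. Baseline pressure recorded 1-1.5 h. Compound given orally at 30 mg/kg as solution or suspension in 0.5% Tween 80/distilled H2O (v/v) or other vehicle. MABP read at 0.5, 1, 1.5, 2, 3, 4, 5 and 6 h. Average percent change from predose calculated per period. Paired one-tailed t test, p < 0.05. n = 3-6 rats unless noted.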

Oryctolagus cuniculus = species: Oryctolagus cuniculus; experiment: Calcium channel-blocking activity by determined by ability to antagonize calcium-induced contractions of isolated rabbit aortic strips; assay type: functional; conditions: Aorta, read-out: pA2 (converted)
Procedure, shortened: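 Rabbit aortic strips were bathed in turn in CaCl2-containing buffer, CaCl2-free buffer, then depolarizing (KCl) CaCl2-free buffer. Cumulative CaCl2 addition induced contractions, recorded with force-displacement transducers. Responses were compared without and with 1–100 nM test compound. pA2 was calculated by the Van Rossum method from at least three tissues.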

Rattus norvegicus [2] = experiment: Antihypertensive activity expressed as change in mean arterial blood pressure (MABP) in spontaneously hypertensive rats (SHR), at 3-6h after 30 mg/kg oral administration; assay type: functional, Artery; procedure, shortened: as §1

Structure (SMILES)	Change (Rattus norvegicus [1]) [%]	Kb (Oryctolagus cuniculus) [nM]	Change (Rattus norvegicus [2]) [%]
COc1cc(C(C)=O)ccc1OCCCN1CCC(CC(C#N)(c2ccc(F)cc2)c2ccc(F)cc2)C1 (stereo unspecified)	3	10	-7
COc1cc(C(C)=O)ccc1OCCCN1CCC(C(c2ccc(F)cc2F)c2ccc(F)cc2F)CC1	-12	15.8	-16
COc1cc(C#N)ccc1OCCCN1CCC(C(c2ccc(F)cc2)c2ccc(F)cc2)CC1	-3	2	-9
CC(=O)Nc1ccc(OCCCN2CCC(C(c3ccc(F)cc3)c3ccc(F)cc3)CC2)cc1	-12	12.6	-12
COc1cc(C(C)=O)ccc1OCCCN1CCCC(C(C#N)(c2ccc(F)cc2)c2ccc(F)cc2)C1 (stereo unspecified)	5	7.94	9
Fc1ccc(C(c2ccc(F)cc2)C2CCN(CCCOc3ccc(Cl)cc3)CC2)cc1	-15	2	-25
CCc1ccc(OCCCN2CCC(C(c3ccc(F)cc3)c3ccc(F)cc3)CC2)c(OC)c1	-9	2.51	-7
Fc1ccc(C(c2ccc(F)cc2)C2CCN(CCCOc3cccc4ccccc34)CC2)cc1	-6	5.01	-7
COC(=O)C1=C(C)NC(C)=C(C(=O)OC)C1c1ccccc1[N+](=O)[O-] [NIFEDIPINE]	-30	0.158	-35
COc1cc(C(C)=O)ccc1OCCCN1CCC(C(O)(c2ccc(F)c(F)c2)c2ccc(F)c(F)c2)CC1	-5	2.51	-24
COc1ccc(C(c2ccc(OC)cc2)C2CCN(CCCOc3ccc(C(C)=O)cc3OC)CC2)cc1	2	10	1
COc1cc(C(C)O)ccc1OCCCN1CCC(C(c2ccc(F)cc2)c2ccc(F)cc2)CC1 (stereo unspecified)	-14	10	-9
NC(=O)c1ccc(OCCCN2CCC(C(c3ccc(F)cc3)c3ccc(F)cc3)CC2)cc1	-3	31.6	-8
COc1cc(C(C)=O)ccc1OCCCN1CCC(C(c2ccc(F)cc2)c2ccc(F)cc2)CC1	-15	1.58	-22
COc1cc(C(C)=O)ccc1OCCCN1CCC(C(c2ccc(F)cc2)C2CCCCC2)CC1 (stereo unspecified)	3	5.01	-6
O=S(=O)(CCCN1CCC(C(c2ccc(F)cc2)c2ccc(F)cc2)CC1)c1ccccc1	2	20	3
COc1cc(C(C)=O)ccc1OCCCN1CCC(C(c2ccc(Cl)cc2)c2ccc(Cl)cc2)CC1	-3	2.51	-9
COc1cc(C(C)=O)ccc1OCCCN1CCC(CC(c2ccc(F)cc2)c2ccc(F)cc2)CC1	-13	3.16	-10
Fc1ccc(C(c2ccc(F)cc2)N2CCN(C/C=C/c3ccccc3)CC2)cc1 [FLUNARIZINE]	-1	5.01	-1

Structure (SMILES)	Change (Rattus norvegicus [1]) [%]	Kb (Oryctolagus cuniculus) [nM]	Change (Rattus norvegicus [2]) [%]
COc1cc(C(C)=O)ccc1OCCCN1CCC(C(O)(c2ccc(F)cc2)c2ccc(F)cc2)CC1	-5	10	-9
CC(C)(C)c1ccc(OCCCN2CCC(C(c3ccc(F)cc3)c3ccc(F)cc3)CC2)cc1	-15	1	-10
Fc1ccc(C(c2ccc(F)cc2)C2CCN(CCCOc3ccc(Br)cc3)CC2)cc1	-3	1.58	-17
COc1cc(C(C)=O)ccc1OCCCN1CCC(C(c2ccc(F)cc2)c2ccccn2)CC1 (stereo unspecified)	-3	158	3
COc1cc(C(C)=O)ccc1OCCCN1CCC(C(c2ccccc2)c2ccccc2)CC1	-20	6.31	-12
COc1ccc(OCCCN2CCC(C(c3ccc(F)cc3)c3ccc(F)cc3)CC2)cc1	-2	2.51	-3
COc1cc(C(C)=O)ccc1OCCCN1CCC(C(C#N)(c2ccc(F)cc2)c2ccc(F)cc2)C1 (stereo unspecified)	-2	6.31	1
COc1cc(C(C)=O)ccc1OCCCN1CCC(C(c2ccccc2)c2ccc(F)cc2)CC1 (stereo unspecified)	-8	6.31	-12
Cc1cccc(C)c1NC(=O)CN1CCN(CCCC(c2ccc(F)cc2)c2ccc(F)cc2)CC1 [LIDOFLAZINE]	-9	31.6	-9
COc1cc(C(C)=O)ccc1OCCCCN1CCC(C(c2ccc(F)cc2)c2ccc(F)cc2)CC1	-16	2.51	-21
COc1cc(C(C)=O)ccc1OCCCN1CCC(Cc2ccc(F)cc2)CC1	-7	20	-4
Fc1ccc(C(c2ccc(F)cc2)C2CCN(CCOc3cccc4ccccc34)CC2)cc1	-19	12.6	-27
COc1cc(C(C)=O)ccc1OCCCN1CCC(C(C(N)=O)(c2ccc(F)cc2)c2ccc(F)cc2)CC1	3	25.1	5
CC(=O)c1ccc(OCCCN2CCC(C(c3ccc(F)cc3)c3ccc(F)cc3)CC2)cc1	-1	2.51	0
COc1cc(C(C)=O)ccc1OCCCN1CCC(C(c2cccc(F)c2)c2cccc(F)c2)CC1	-11	3.16	-9
Fc1ccc(C(c2ccc(F)cc2)C2CCN(CCCOc3ccc4ccccc4c3)CC2)cc1	-7	7.94	-4
Fc1ccc(C(c2ccc(F)cc2)C2CCN(CCCOc3ccccc3)CC2)cc1	-1	1.58	-2
COc1cc(C(C)=O)ccc1OCCCN1CCC(C(C#N)(c2ccc(F)cc2)c2ccc(F)cc2)CC1	-17	2	-26
Fc1ccc(C(c2ccc(F)cc2)C2CCN(CCCSc3ccccc3)CC2)cc1	-5	3.16	-3

Structure (SMILES)	Change (Rattus norvegicus [1]) [%]	Kb (Oryctolagus cuniculus) [nM]	Change (Rattus norvegicus [2]) [%]
COc1ccccc1OCCCN1CCC(C(c2ccc(F)cc2)c2ccc(F)cc2)CC1	-4	2.51	-1
COc1cc(C(C)=O)ccc1OCCCN1CCC(C(c2ccc(C)cc2)c2ccc(C)cc2)CC1	3	15.8	-2
COc1cc(C(C)=O)ccc1OCCCN1CCCC(CC(C#N)(c2ccc(F)cc2)c2ccc(F)cc2)C1 (stereo unspecified)	2	12.6	-5
COC(=O)c1ccc(OCCCN2CCC(C(c3ccc(F)cc3)c3ccc(F)cc3)CC2)c(OC)c1	-4	1.26	-2
CN(CCCN1CCC(C(c2ccc(F)cc2)c2ccc(F)cc2)CC1)c1ccccc1	-3	2	-6
COc1cc(C(C)=O)ccc1OCCCN1CCC(C(NC(C)=O)(c2ccc(F)cc2)c2ccc(F)cc2)CC1	-3	63.1	-7
COc1ccc(CCN(C)CCCC(C#N)(c2ccc(OC)c(OC)c2)C(C)C)cc1OC (stereo unspecified) [VERAPAMIL]	-19	10	-22
COc1cc(C(C)=O)ccc1OCCCCCCN1CCC(C(c2ccc(F)cc2)c2ccc(F)cc2)CC1	-10	6.31	-22
COc1cc(C(C)=O)ccc1OCCCN1CCC(C(N)(c2ccc(F)cc2)c2ccc(F)cc2)CC1	1	31.6	-10
N#Cc1ccc(OCCCN2CCC(C(c3ccc(F)cc3)c3ccc(F)cc3)CC2)cc1	8	5.01	-11
COc1cc(C(=O)O)ccc1OCCCN1CCC(C(c2ccc(F)cc2)c2ccc(F)cc2)CC1	9	79.4	0
Fc1ccc(C(c2ccc(F)cc2)C2CCN(CCOc3ccc4ccccc4c3)CC2)cc1	-16	3.98	-30
Fc1ccc(C(c2ccc(F)cc2)C2CCN(CCCCc3ccccc3)CC2)cc1	-5	2.51	-9
COc1cc(C(C)=O)ccc1OCCCCCN1CCC(C(c2ccc(F)cc2)c2ccc(F)cc2)CC1	-5	3.16	-13
COc1cc(C(C)=O)ccc1OCCCN1CCC(C(c2ccc(F)c(F)c2)c2ccc(F)c(F)c2)CC1	-28	2.51	-35
COc1cc(C(C)=O)ccc1OCCCN1CCC(C(c2ccc(F)cc2)c2ccc(F)c(F)c2)CC1 (stereo unspecified)	-27	1.26	-30
COc1cc(C(C)=O)ccc1OCCN1CCC(C(c2ccc(F)cc2)c2ccc(F)cc2)CC1	-4	6.31	0
COc1cc(OCCCN2CCC(C(c3ccc(F)cc3)c3ccc(F)cc3)CC2)ccc1C(C)=O	-5	3.16	-11
COc1ccc([C@@H]2Sc3ccccc3N(CCN(C)C)C(=O)[C@@H]2OC(C)=O)cc1 [DILTIAZEM]	-14	20	-13
